Values after ≈ are worked out from the molar mass of the structure shown. Active and inactive are the calls of the source. The calls are words filed in the database; no cut-off is given here. Peptide text beside a SMILES is read from it.
Columns and labels:
[1] = Retention time of compound by RP-HPLC analysis; assay type: physicochemical
How it was run: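 Analytical reversed-phase HPLC.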

Listeria monocytogenes [2] = test: Antibacterial activity against Listeria monocytogenes ATCC 15313 assessed as inhibition of bacterial growth incubated for 24 hrs by absorbance based microplate reader analysis; assay type: functional; conditions: for MIC: read-out: MIC100
How it was run: (§1)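 Broth microdilution. A single colony was grown 24 h in its recommended broth, then diluted 1:10 000 in the same medium. Peptide serial dilutions were added from DMSO stock at 4 µL per 196 µL inoculated medium. Plates were incubated aerobically or anaerobically as each pathogen requires, at 37 °C for 24 h, and OD600 was read. Duplicate wells; assay repeated five times independently.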

Staphylococcus aureus [3] = test: Antibacterial activity against methicillin resistant Staphylococcus aureus BAA 2313 assessed as inhibition of bacterial growth incubated for 24 hrs by absorbance based microplate reader analysis; assay type: functional; how it was run: as §1
Enterococcus faecium [4] = test: Antibacterial activity against vancomycin resistant Enterococcus faecium BAA 2317 assessed as inhibition of bacterial growth incubated for 24 hrs by absorbance based microplate reader analysis; assay type: functional; conditions: for MIC: read-out: MIC100
How it was run: as §1, with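 “read. MIC was the lowest concentration giving 100% growth inhibition.” for “read.”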

Escherichia coli [5] = test: Antibacterial activity against Escherichia coli ATCC 33694 assessed as inhibition of bacterial growth incubated for 24 hrs by absorbance based microplate reader analysis; assay type: functional
How it was run: (§2)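 Broth microdilution. An overnight single-colony culture in recommended broth was diluted 1:10 000, and peptide serial dilutions in DMSO were added (4 µL into 196 µL). Plates incubated 24 h at 37 °C, aerobic or anaerobic as required, then OD600 read. Inhibition was calculated against pathogen-only and blank wells.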

Pseudomonas aeruginosa [6] = test: Antibacterial activity against Pseudomonas aeruginosa BAA 1744 assessed as inhibition of bacterial growth incubated for 24 hrs by absorbance based microplate reader analysis; assay type: functional; how it was run: as §2
Salmonella enterica [7] = test: Antibacterial activity against Salmonella enterica ATCC 13314 assessed as inhibition of bacterial growth incubated for 24 hrs by absorbance based microplate reader analysis; assay type: functional; how it was run: as §2
Staphylococcus aureus [8] = test: Bactericidal activity against Staphylococcus aureus ATCC 25923 assessed as inhibition of bacterial growth at MIC concentration incubated for 48 hrs by broth microdilution assay; assay type: functional, organism-based
How it was run: (§3)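 From broth-microdilution wells showing no growth, 10 µL was spotted onto agar and incubated 48 h at 37 °C. Plates were inspected for colonies. Fidaxomicin at 1 µM served as control.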

Clostridioides difficile [9] = test: Bactericidal activity against Clostridium difficile ATCC 43602 assessed as inhibition of bacterial growth at MIC concentration incubated for 48 hrs by broth microdilution assay; assay type: functional, organism-based; how it was run: as §3
Listeria monocytogenes [10] = test: Bactericidal activity against Listeria monocytogenes ATCC 15313 assessed as inhibition of bacterial growth at MIC concentration incubated for 48 hrs by broth microdilution assay; assay type: functional, organism-based; how it was run: as §3
Staphylococcus aureus [11] = test: Bactericidal activity against methicillin resistant Staphylococcus aureus BAA 2313 assessed as inhibition of bacterial growth at MIC concentration incubated for 48 hrs by broth microdilution assay; assay type: functional, organism-based
How it was run: (§4)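 Plates were incubated 48 h at 37 °C and examined for colonies. A fidaxomicin-treated culture at 1 µM served as the control.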

Enterococcus faecium [12] = test: Bactericidal activity against vancomycin resistant Enterococcus faecium BAA 2317 assessed as inhibition of bacterial growth at MIC concentration incubated for 48 hrs by broth microdilution assay; assay type: functional, organism-based; how it was run: as §4
Escherichia coli [13] = test: Bactericidal activity against Escherichia coli ATCC 33694 assessed as inhibition of bacterial growth at MIC concentration incubated for 48 hrs by broth microdilution assay; assay type: functional, organism-based; how it was run: as §3
Pseudomonas aeruginosa [14] = test: Bactericidal activity against Pseudomonas aeruginosa BAA 1744 assessed as inhibition of bacterial growth at MIC concentration incubated for 48 hrs by broth microdilution assay; assay type: functional, organism-based; how it was run: as §3
Salmonella enterica [15] = test: Bactericidal activity against Salmonella enterica ATCC 13314 assessed as inhibition of bacterial growth at MIC concentration incubated for 48 hrs by broth microdilution assay; assay type: functional, organism-based; how it was run: as §3
Clostridioides difficile [16] = test: Antibacterial activity against Clostridium difficile ATCC 43602 assessed as inhibition of bacterial growth incubated for 24 hrs by absorbance based microplate reader analysis; assay type: functional; conditions: read-out: MIC100
Caco-2 [17] = test: Anti-inflammatory activity in human Caco-2 cells infected with Clostridium difficile ATCC 43602 assessed as reduction in IL-6 level at MIC concentration by ELISA relative to control; assay type: functional; design: scale not given: the % may be the effect or the level left
How it was run: (§5)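 Caco-2 cells grown in DMEM + 10% FBS, 37 °C, 5% CO2, to 90% confluence, then seeded 30 000 cells/well and held 24 h. C. difficile was grown overnight anaerobically in meat broth, washed in PBS, and 1 µL of 0.5 OD600 culture added per 300 µL medium. […] Cytokine in supernatant measured by ELISA; three independent replicates.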

Caco-2 [18] = test: Anti-inflammatory activity in human Caco-2 cells infected with Clostridium difficile ATCC 43602 assessed as reduction in IL-1beta level at MIC concentration by ELISA relative to control; assay type: functional; design: scale not given: the % may be the effect or the level left; how it was run: as §5
Caco-2 [19] = test: Anti-inflammatory activity in human Caco-2 cells infected with Clostridium difficile ATCC 43602 assessed as reduction in TNFalpha level at MIC concentration by ELISA relative to control; assay type: functional; design: scale not given: the % may be the effect or the level left; how it was run: as §5

Row | Compound | Retention_time [1] [min] | Activity (Staphylococcus aureus [3]) | Activity (Enterococcus faecium [4]) | Activity (Escherichia coli [5]) | Activity (Pseudomonas aeruginosa [6]) | Activity (Salmonella enterica [7]) | Activity (Staphylococcus aureus [8]) | Activity (Clostridioides difficile [9]) | Activity (Listeria monocytogenes [10]) | Activity (Staphylococcus aureus [11]) | Activity (Enterococcus faecium [12]) | Activity (Escherichia coli [13]) | Activity (Pseudomonas aeruginosa [14]) | Activity (Salmonella enterica [15]) | also measured
1 | CC[C@H](C)[C@H](NC(=O)[C@H](C)NC(=O)[C@H](C)NC(=O)[C@@H](N)C(C)C)C(=O)N[C@@H](CC(C)C)C(=O)NCC(=O)N[C@@H](Cc1ccccc1)C(=O)N[C@@H](CC(C)C)C(=O)N[C@@H](C)C(=O)N[C@H](C(N)=O)[C@@H](C)O | 14.9 |  |  |  |  |  |  |  |  |  |  |  |  |  | 
2 | CC[C@H](C)[C@H](NC(=O)[C@H](C)NC(=O)[C@H](C)NC(=O)[C@@H](N)C(C)C)C(=O)N[C@@H](CC(C)C)C(=O)NCC(=O)N[C@@H](Cc1ccccc1)C(=O)N[C@@H](CC(C)C)C(=O)N[C@@H](C)C(=O)N[C@@H](C(N)=O)[C@H](C)O |  | inactive | inactive | inactive | inactive | inactive | Active | Active | Active | Active | Active | Active | Active | Active | Activity (Listeria monocytogenes [2]): inactive
3 | CC[C@H](C)[C@@H]1NC(=O)CNC(=O)CNC(=O)[C@H](CO)NC(=O)[C@H]([C@@H](C)CC)NC(=O)[C@H](CCCCN)NC(=O)[C@H](CO)NC(=O)[C@H](CC(C)C)NC(=O)[C@H](C(C)C)NC(=O)[C@@H]2CCCN2C(=O)[C@H]([C@@H](C)CC)NC(=O)[C@H](C(C)C)NC(=O)[C@H](CC(C)C)NC(=O)[C@@H]2CCCN2C(=O)CNC1=O (cyclo(LSKISGGIGPLVIPV)) | 18.35 |  |  |  |  | inactive | Active | Active | Active | Active | Active | Active | Active | Active | MIC (Clostridioides difficile [16]): 0.9 µM (≈ 1.29 µg/mL); MIC (Listeria monocytogenes [2]): 1.5 µM (≈ 2.15 µg/mL); Activity (Caco-2 [17]): 4%
4 | O=C(O)c1cn(C2CC2)c2cc(N3CCNCC3)c(F)cc2c1=O [CIPROFLOXACIN] |  |  |  |  |  |  |  |  |  |  |  |  |  |  | MIC (Enterococcus faecium [4]): 4 µM (≈ 1.33 µg/mL)
5 | CCc1c(Cl)c(O)c(Cl)c(O)c1C(=O)O[C@H]1[C@H](O)[C@H](OC)[C@H](OC/C2=C\C=C\C[C@H](O)/C(C)=C/[C@H](CC)[C@@H](O[C@@H]3OC(C)(C)[C@@H](OC(=O)C(C)C)[C@H](O)[C@@H]3O)/C(C)=C/C(C)=C/C[C@@H]([C@@H](C)O)OC2=O)O[C@@H]1C [FIDAXOMICIN] |  |  |  |  |  |  |  |  |  |  |  |  |  |  | MIC (Clostridioides difficile [16]): 1 µM (≈ 1.06 µg/mL); MIC (Listeria monocytogenes [2]): 1 µM (≈ 1.06 µg/mL); MIC (Enterococcus faecium [4]): 2 µM (≈ 2.12 µg/mL)
6 | H-AGVKQGWERS-NH2 | 6.41 |  |  |  | inactive | inactive | Active | Active | Active | Active | Active | Active | Active | Active | Activity (Caco-2 [18]): 18%; Activity (Caco-2 [19]): 0%
7 | H-DAWNHADELV-NH2 | 15.95 |  | inactive | inactive | inactive | inactive | Active | Active | Active | Active | Active | Active | Active | Active | Activity (Listeria monocytogenes [2]): inactive; Activity (Caco-2 [19]): 0%
8 | H-HADELVAGVKQ-NH2 | 9.41 |  |  | inactive | inactive | inactive | Active | Active | Active | Active | Active | Active | Active | Active | 
9 | H-IGPLVIPVAAIL-NH2 | 15.83 |  |  | inactive | inactive | inactive | Active | Active | Active | Active | Active | Active | Active | Active | MIC (Clostridioides difficile [16]): 1.8 µM; MIC (Enterococcus faecium [4]): 1.5 µM; Activity (Caco-2 [17]): 25%
10 | H-KISGGIGPLV-NH2 | 17.32 | inactive | inactive | inactive | inactive | inactive | Active | Active | Active | Active | Active | Active | Active | Active | Activity (Listeria monocytogenes [2]): inactive
11 | H-KLNEVELSKISGG-NH2 | 14.98 |  |  | inactive | inactive | inactive | Active | Active | Active | Active | Active | Active | Active | Active | MIC (Listeria monocytogenes [2]): 2.6 µM
12 | H-LSKISG-NH2 | 9.94 | inactive | inactive | inactive | inactive | inactive | Active | Active | Active | Active | Active | Active | Active | Active | 
13 | H-LSKISGGIGP-NH2 | 13.63 | inactive | inactive | inactive | inactive | inactive | Active | Active | Active | Active | Active | Active | Active | Active | 
14 | H-MNKLNEVELSKI-NH2 | 11.81 | inactive | inactive | inactive | inactive | inactive | Active | Active | Active | Active | Active | Active | Active | Active | 

Reference: ChEMBL document CHEMBL6177914, “Human microbiome derived synthetic antimicrobial peptides with activity against Gram-negative, Gram-positive, and antibiotic resistant bacteria” (RSC Med Chem, 2025)
